Assay results published in ChEMBL document CHEMBL2016531, “Identification of NAE Inhibitors Exhibiting Potent Activity in Leukemia Cells: Exploring the Structural Determinants of NAE Specificity” (ACS Med Chem Lett, 2011).
The source made the active and inactive calls. No cut-off for these calls is given here.

How the values were obtained:
Homo sapiens = species: Homo sapiens; assay: Inhibition of human recombinant NAE assessed as inhibition of NEDD8-UbcH12 complex formation at 0.001 to 10 uM after 1.5 hrs by Western blot analysis
How it was run: (§1)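 Cell-free gel assay. Purified human recombinant E1 incubated with its matching Ub/Ubl and E2 in 50 mM HEPES pH 7.4, 5 mM MgCl2, 1–20 μM ATP. Inhibitor at 0, 0.001, 0.01, 0.1, 1 or 10 μM, 1.5 h at room temperature. Products resolved by SDS-PAGE, immunoblotted and detected by ECL; densitometry used for semiquantitation.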

[1] = Inhibition of human recombinant NAE assessed as inhibition of NEDD8-UbcH12 complex formation after 1.5 hrs by Western blot analysis; how it was run: as §1
[2] = target: T1, NEDD8-activating enzyme E1 regulatory subunit (Homo sapiens) (UniProt Q13564); assay: Inhibition of APPBP1-mediated NEDD8 activation at […] after 1.5 hrs by Western blot analysis
T1 sequence (whole entry): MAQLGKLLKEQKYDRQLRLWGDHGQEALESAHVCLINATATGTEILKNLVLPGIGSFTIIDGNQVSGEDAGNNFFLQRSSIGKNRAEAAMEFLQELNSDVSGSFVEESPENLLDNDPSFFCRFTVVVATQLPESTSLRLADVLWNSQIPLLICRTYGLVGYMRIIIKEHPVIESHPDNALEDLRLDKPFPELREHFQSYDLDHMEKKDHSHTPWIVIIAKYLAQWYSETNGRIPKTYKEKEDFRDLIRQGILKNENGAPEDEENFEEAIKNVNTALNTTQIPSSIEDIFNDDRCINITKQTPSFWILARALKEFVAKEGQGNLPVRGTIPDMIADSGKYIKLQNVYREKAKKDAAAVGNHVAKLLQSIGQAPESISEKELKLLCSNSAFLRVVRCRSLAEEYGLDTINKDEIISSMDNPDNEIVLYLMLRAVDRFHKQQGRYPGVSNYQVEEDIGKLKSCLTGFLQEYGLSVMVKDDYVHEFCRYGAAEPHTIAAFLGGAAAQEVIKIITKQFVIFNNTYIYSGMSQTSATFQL

[3] = target: Tyrosine-protein kinase ABL1 (Homo sapiens) (UniProt P00519); assay: Inhibition of ABL assessed as remaining activity at 0.1 uM by radiolabeled kinase assay relative to control
[4] = target: Insulin-like growth factor 1 receptor (Homo sapiens) (UniProt P08069); assay: Inhibition of IGF1R assessed as remaining activity at 0.1 uM by radiolabeled kinase assay relative to control
Chain of Insulin-like growth factor 1 receptor (Homo sapiens) (P08069 31-736 limits assumed): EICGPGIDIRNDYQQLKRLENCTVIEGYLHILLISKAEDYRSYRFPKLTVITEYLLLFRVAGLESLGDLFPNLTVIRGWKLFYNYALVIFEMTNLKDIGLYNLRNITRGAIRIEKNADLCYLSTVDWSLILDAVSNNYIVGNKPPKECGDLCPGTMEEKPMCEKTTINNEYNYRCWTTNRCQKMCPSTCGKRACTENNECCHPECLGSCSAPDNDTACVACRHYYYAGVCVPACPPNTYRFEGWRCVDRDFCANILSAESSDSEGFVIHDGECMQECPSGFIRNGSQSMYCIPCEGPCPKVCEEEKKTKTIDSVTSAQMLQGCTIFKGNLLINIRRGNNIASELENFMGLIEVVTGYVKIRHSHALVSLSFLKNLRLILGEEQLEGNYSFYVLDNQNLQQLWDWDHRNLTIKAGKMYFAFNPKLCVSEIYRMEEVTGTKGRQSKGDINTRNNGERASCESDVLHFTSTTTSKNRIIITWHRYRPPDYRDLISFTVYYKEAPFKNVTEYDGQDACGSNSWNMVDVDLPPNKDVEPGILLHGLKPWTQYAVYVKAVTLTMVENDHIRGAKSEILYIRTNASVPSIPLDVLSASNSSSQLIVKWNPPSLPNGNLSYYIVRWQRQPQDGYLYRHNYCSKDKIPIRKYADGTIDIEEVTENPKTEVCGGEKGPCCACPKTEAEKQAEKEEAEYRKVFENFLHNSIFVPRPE
Chain of Insulin-like growth factor 1 receptor (Homo sapiens) (P08069 741-1367 limits assumed): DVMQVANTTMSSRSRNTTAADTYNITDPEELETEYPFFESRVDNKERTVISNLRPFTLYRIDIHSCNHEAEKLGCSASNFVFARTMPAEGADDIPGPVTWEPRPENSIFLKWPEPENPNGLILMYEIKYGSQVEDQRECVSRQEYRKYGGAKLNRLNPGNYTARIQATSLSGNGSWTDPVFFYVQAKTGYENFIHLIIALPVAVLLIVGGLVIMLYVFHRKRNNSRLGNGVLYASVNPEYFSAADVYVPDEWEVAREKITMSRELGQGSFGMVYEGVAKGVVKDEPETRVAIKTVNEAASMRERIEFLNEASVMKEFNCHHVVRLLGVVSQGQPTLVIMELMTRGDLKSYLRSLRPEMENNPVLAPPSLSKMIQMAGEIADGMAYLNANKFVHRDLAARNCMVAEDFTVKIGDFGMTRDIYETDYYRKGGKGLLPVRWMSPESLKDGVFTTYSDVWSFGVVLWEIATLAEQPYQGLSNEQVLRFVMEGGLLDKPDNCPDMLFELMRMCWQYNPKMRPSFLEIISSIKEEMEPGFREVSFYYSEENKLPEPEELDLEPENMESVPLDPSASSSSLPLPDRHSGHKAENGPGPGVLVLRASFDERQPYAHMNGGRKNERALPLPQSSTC

Chain of Tyrosine-protein kinase ABL1 (Homo sapiens) (P00519 whole entry): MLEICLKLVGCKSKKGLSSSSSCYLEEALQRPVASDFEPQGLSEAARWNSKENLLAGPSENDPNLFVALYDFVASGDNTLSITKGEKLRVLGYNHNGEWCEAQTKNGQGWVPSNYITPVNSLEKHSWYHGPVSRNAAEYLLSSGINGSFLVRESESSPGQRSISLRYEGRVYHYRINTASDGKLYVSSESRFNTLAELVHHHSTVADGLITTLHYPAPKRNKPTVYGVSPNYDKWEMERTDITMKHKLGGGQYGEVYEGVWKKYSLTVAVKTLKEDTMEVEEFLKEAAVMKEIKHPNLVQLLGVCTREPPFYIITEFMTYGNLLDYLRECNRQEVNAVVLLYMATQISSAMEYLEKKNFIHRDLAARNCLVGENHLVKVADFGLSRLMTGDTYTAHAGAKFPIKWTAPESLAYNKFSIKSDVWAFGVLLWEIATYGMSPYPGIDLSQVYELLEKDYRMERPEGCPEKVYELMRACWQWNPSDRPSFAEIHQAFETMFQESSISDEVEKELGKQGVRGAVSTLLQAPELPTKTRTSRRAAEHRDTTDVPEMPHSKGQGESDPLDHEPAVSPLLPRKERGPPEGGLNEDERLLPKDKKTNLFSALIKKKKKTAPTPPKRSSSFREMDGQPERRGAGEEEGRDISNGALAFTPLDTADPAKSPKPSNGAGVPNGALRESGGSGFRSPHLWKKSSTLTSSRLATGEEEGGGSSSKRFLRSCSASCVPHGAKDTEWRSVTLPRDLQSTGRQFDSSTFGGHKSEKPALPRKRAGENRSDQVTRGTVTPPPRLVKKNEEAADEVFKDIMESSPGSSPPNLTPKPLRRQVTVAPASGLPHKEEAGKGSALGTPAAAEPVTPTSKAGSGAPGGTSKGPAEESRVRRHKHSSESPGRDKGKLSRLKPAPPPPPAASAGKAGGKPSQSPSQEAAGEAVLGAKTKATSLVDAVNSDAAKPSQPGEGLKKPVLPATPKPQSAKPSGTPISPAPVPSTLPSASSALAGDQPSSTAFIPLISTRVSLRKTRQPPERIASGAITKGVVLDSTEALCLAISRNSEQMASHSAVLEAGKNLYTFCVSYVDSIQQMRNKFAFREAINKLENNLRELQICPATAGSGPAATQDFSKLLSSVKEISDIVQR

CCCCCCNc1ncnc2c1ncn2[C@@H]1O[C@H](COS(N)(=O)=O)[C@@H](O)[C@H]1O
inhibition (Homo sapiens): Active
IC50 [1]: < 0.01 µM
inhibition [2]: Active
Activity [3]: 102%
Activity [4]: 100%
